# Assay results as given in ChEMBL document CHEMBL3785020, “Discovery of novel sesquistilbene indanone analogues as potent anti-inflammatory agents” (Eur J Med Chem, 2016).
# Activity calls are given as the source filed them. The rule behind the calls is not given here.
# Assays:
# [1] = system: RAW264.7; assay: Antiinflammatory activity against LPS-induced mouse RAW264.7 cells assessed as inhibition of NO production at 50 uM preincubated for 4 hrs followed by LPS stimulation for 24 hrs by Griess reaction; format: functional
# In short: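 RAW264.7 cells in DMEM with 5% FBS at 37 °C and 5% CO2 were pretreated at 50 µM for 4 h, then stimulated with or without LPS (1 µg/mL) for 24 h. Nitrite in the supernatant was measured by Griess reagent at 540 nm against a NaNO2 standard curve. At least three independent experiments, each in duplicate; means ± SEM.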
# [2] = system: RAW264.7; assay: Antiinflammatory activity against LPS-induced mouse RAW264.7 cells assessed as inhibition of NO production at preincubated for 4 hrs followed by LPS stimulation for 24 hrs by Griess reaction; format: functional, cell-based
# In short: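 Cells were pretreated for 4 h, then stimulated with LPS (1 µg/mL) for 24 h. Supernatant was mixed with an equal volume of Griess reagent, and nitrite was read at 540 nm against a NaNO2 standard curve. IC50 was obtained by curve fitting.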
# [3] = system: RAW264.7; assay: Cytotoxicity against mouse RAW264.7 cells assessed as cell viability up to 50 uM by MTT assay; format: cell-based
# In short: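 MTT assay after 12.5-50 µM treatment with LPS stimulation for 24 h. Medium was replaced, then MTT was added to a final 0.5 mg/mL and incubated 4 h at 37 °C. Formazan was dissolved in DMSO and absorbance read at 570 nm. At least three independent experiments in duplicate.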
# [4] = system: Mus musculus; assay: Acute toxicity in ip dosed Kunming mouse assessed as mortality after 7 days by Bliss method; format: organism-based; details: in vivo, 168 h
# [5] = Solubility in water at pH 7.4; format: physicochemical
# [6] = system: Mus musculus; assay: Acute toxicity in po dosed Kunming mouse after 14 days by Bliss method; details: in vivo, 336 h
# [7] = (§1) Acute toxicity in ip dosed Kunming mouse after 14 days by Bliss method; format: organism-based; details: Kunming, in vivo
# [8] = Lipophilicity, logP of the compound; format: physicochemical; details: octanol/water
# [9] = Solubility in water at pH 1.2; format: physicochemical
# [10] = Solubility in water at pH 6.8; format: physicochemical
# [11] = system: RAW264.7; assay: Antiinflammatory activity against LPS-induced mouse RAW264.7 cells assessed as downregulation of iNOS expression preincubated for 4 hrs followed by LPS stimulation for 24 hrs by Western blot analysis; format: functional, cell-based
# In short: (§2)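 Cells serum-starved overnight, pretreated at 12.5-50 µM, then stimulated with LPS 1 µg/mL for 24 h. Whole-cell lysates were made in RIPA buffer with protease and phosphatase inhibitors, and 30 µg protein was loaded. Blots used iNOS (1:500) or COX-2 (1:10000) antibodies with HRP secondary and ECL detection. Signals were normalised to β-actin and expressed as fold of control. At least three independent experiments, each in duplicate.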
# [12] = biological target: MAP kinase p38 (Mus musculus) (UniProt P47811+O08911+Q9WUI1+Q9Z1B7); assay: Effect of p38 phosphorylation in LPS-induced mouse RAW264.7 cells preincubated with the compound followed by LPS-stimulation for 45 mins by Western blot analysis; format: cell-based
# [13] = system: RAW264.7; assay: Inhibition of JNK phosphorylation in LPS-induced mouse RAW264.7 cells preincubated with the compound followed by LPS-stimulation for 45 mins by Western blot analysis; format: cell-based
# [14] = system: RAW264.7; assay: Downregulation of TLR4 expression in LPS-induced mouse RAW264.7 cells preincubated with compound followed by LPS-stimulation for 45 mins by Western blot analysis; format: functional, cell-based
# [15] = system: RAW264.7; assay: Antiinflammatory activity against LPS-induced mouse RAW264.7 cells assessed as downregulation of COX2 expression preincubated for 4 hrs followed by LPS stimulation for 24 hrs by Western blot analysis; format: functional, cell-based; in short: as §2
# [16] = system: RAW264.7; assay: Effect of ERK phosphorylation in LPS-induced mouse RAW264.7 cells preincubated with the compound followed by LPS-stimulation for 45 mins by Western blot analysis; format: cell-based
# [17] = biological target: Transcription factor p65 (Mus musculus) (UniProt Q04207); assay: Inhibition of LPS-stimulated NFkappaB p65 nuclear translocation in mouse RAW264.7 cells preincubated with compound followed by LPS-stimulation for 2 hrs by Western blot analysis; format: cell-based
# Chain of Transcription factor p65 (Mus musculus) (Q04207 whole entry): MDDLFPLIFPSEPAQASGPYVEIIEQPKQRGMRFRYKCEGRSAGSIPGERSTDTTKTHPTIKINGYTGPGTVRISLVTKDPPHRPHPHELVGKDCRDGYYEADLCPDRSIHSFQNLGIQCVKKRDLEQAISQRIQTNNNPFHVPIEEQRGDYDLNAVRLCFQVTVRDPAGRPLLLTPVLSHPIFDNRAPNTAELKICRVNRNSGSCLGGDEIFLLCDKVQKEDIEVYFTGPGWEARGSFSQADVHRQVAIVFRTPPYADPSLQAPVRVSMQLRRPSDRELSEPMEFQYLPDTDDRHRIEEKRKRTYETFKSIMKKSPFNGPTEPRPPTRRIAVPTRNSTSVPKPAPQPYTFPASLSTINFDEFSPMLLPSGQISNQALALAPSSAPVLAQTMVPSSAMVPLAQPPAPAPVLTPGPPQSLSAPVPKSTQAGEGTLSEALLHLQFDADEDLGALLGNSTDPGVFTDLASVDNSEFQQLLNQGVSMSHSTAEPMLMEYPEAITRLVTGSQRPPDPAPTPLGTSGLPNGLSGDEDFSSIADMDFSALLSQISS
# In short: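 Cells were pretreated at 12.5-50 µM, then stimulated with LPS (1 µg/mL) for 2 h. Nuclear and cytoplasmic fractions were prepared with an extraction kit and blotted for NF-κB p65 (1:1000). β-actin was the cytoplasmic loading control and lamin the nuclear one. At least three independent experiments in duplicate.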
# [18] = system: Mus musculus; assay: as §1; format: organism-based; details: in vivo, 336 h
Compound,inhibition at 50 µM [1] [%],other results
COc1cc(OC)cc(C2C(O)c3cc(OC)cc(OC)c3C2c2ccccc2)c1 (configuration not stated),76.3,–
COc1cc(OC)cc([C@@H]2C(=O)c3cc(OC)cc(OC)c3[C@H]2c2cccc(F)c2)c1 (relative stereo),65.7,–
COc1cc(OC)cc([C@@H]2C(=O)c3cc(OC)cc(OC)c3[C@H]2c2ccc(F)cc2)c1 (relative stereo),77.3,–
CCOc1ccc([C@@H]2c3cc(OC)ccc3C(=O)[C@H]2c2ccc(OC)cc2)cc1 (relative stereo),84.4,–
COc1cc(OC)cc([C@@H]2C(=O)c3cc(OC)cc(OC)c3[C@H]2C2CCCCC2)c1 (relative stereo),77.3,–
CCOC(=O)[C@@H]1c2c(OC)cc(OC)cc2C(=O)[C@H]1c1cc(OC)cc(OC)c1 (relative stereo),64.6,–
COc1ccc([C@@H]2C(=O)c3ccc(OC)cc3[C@H]2c2cccc(F)c2)cc1 (relative stereo),80,–
Oc1ccc(/C=C/c2cc(O)cc(O)c2)cc1 [RESVERATROL],35,–
COc1ccc([C@@H]2C(=O)c3ccc(OC)cc3[C@H]2C2CCCCC2)cc1 (relative stereo),85.7,–
"COc1ccc(C2C(=O)c3ccc(OC)cc3C2c2ccccc2)cc1 (single isomer, unassigned; (-)) [listing 1 of 2 here]",–,inhibition [2]: Dose-dependent effect
COc1cc(OC)cc([C@@H]2C(=O)c3cc(OC)cc(OC)c3[C@H]2c2ccc(C(F)(F)F)cc2)c1 (relative stereo),71.8,–
COc1ccc([C@@H]2C(=O)c3ccc(OC)cc3[C@H]2c2ccc(-c3ccccc3)cc2)cc1 (relative stereo),57.5,–
"COc1ccc(C2C(=O)c3ccc(OC)cc3C2c2ccccc2)cc1 (single isomer, unassigned; (+)) [listing 1 of 2 here]",–,IC50 ([2]; raw264.7): 23.5 µM
COc1ccc(C2C(=O)c3ccc(OC)cc3C2c2ccccc2)cc1 (racemic) [listing 1 of 2 here],87.6,"Activity [3]: Non-toxic; Activity [4]: Toxic; solubility [5]: 46.5 µg/mL; Activity [6]: Dose-dependent effect; LD50 at 336 h [7]: 275 mg/kg; logP [8]: 1.77; IC50 ([2]; Mus musculus, RAW264.7): 23.2 µM; solubility [9]: 38.3 µg/mL; solubility [10]: 68.7 µg/mL"
COc1cc(OC)cc([C@@H]2C(=O)c3cc(OC)cc(OC)c3[C@H]2c2ccccc2)c1 (relative stereo),69.2,–
COc1cc(OC)cc([C@@H]2C(=O)c3cc(OC)cc(OC)c3[C@H]2c2ccc(C)cc2)c1,83.3,–
COc1ccc([C@@H]2C(=O)c3ccc(OC)cc3[C@H]2c2cc(OC)cc(OC)c2)cc1 (relative stereo),51.6,–
COc1ccc([C@@H]2C(=O)c3ccc(OC)cc3[C@H]2c2ccc(C)cc2)cc1 (relative stereo),47.4,–

Compound,inhibition at 50 µM [1] [%],other results
"COc1ccc(C2C(=O)c3ccc(OC)cc3C2c2ccccc2)cc1 (single isomer, unassigned; (+)) [listing 2 of 2 here]",–,inhibition [2]: Dose-dependent effect
COc1cc(OC)cc([C@@H]2C(=O)c3cc(OC)cc(OC)c3[C@H]2c2ccc3ccccc3c2)c1 (relative stereo),47.4,–
COc1cc(OC)cc([C@@H]2C(=O)c3cc(OC)cc(OC)c3[C@H]2c2ccc(OC(F)(F)F)cc2)c1 (relative stereo),65.6,–
COc1ccc([C@@H]2C(=O)c3ccc(OC)cc3[C@H]2c2ccc(OC(F)(F)F)cc2)cc1 (relative stereo),76.3,–
COc1ccc([C@@H]2c3cc(OC)ccc3C(=O)[C@H]2c2ccc(OC)cc2)cc1 (relative stereo),79.3,–
CCOc1ccc([C@@H]2c3c(OC)cc(OC)cc3C(=O)[C@H]2c2cc(OC)cc(OC)c2)cc1 (relative stereo),80.9,–
COc1ccc([C@@H]2C(=O)c3ccc(OC)cc3[C@H]2c2ccc3ccccc3c2)cc1 (relative stereo),58.7,–
COc1ccc([C@@H]2C(=O)c3ccc(OC)cc3[C@H]2c2ccc(C(F)(F)F)cc2)cc1 (relative stereo),80,–
COc1cc(OC)cc([C@@H]2c3c(OC)cc(OC)cc3C(=O)[C@H]2c2cc(OC)cc(OC)c2)c1 (relative stereo),59.4,–
COc1cc(OC)cc([C@@H]2C(=O)c3cc(OC)cc(OC)c3[C@H]2c2ccc(O)cc2)c1 (relative stereo),65.6,–
COc1ccc(C2C(=O)c3ccc(OC)cc3C2c2ccccc2)cc1 (racemic) [listing 2 of 2 here],–,Activity [11]: Dose-dependent effect; Activity [12]: inactive; inhibition [13]: Dose-dependent effect; Activity [14]: Dose-dependent effect; inhibition [2]: Dose-dependent effect; Activity [15]: Dose-dependent effect; Activity [16]: inactive; inhibition [17]: Dose-dependent effect
"COc1ccc(C2C(=O)c3ccc(OC)cc3C2c2ccccc2)cc1 (single isomer, unassigned; (-)) [listing 2 of 2 here]",–,LD50 [18]: 275 mg/kg; IC50 ([2]; raw264.7): 23.7 µM
COc1cc(OC)cc([C@@H]2C(=O)c3cc(OC)cc(OC)c3[C@H]2c2ccc(OCc3ccccc3)cc2)c1 (relative stereo),65.8,–
COc1cc(OC)cc([C@@H]2C(=O)c3cc(OC)cc(OC)c3[C@H]2Cc2ccccc2)c1 (relative stereo),86.9,–
COc1ccc([C@@H]2C(=O)c3ccc(OC)cc3[C@H]2c2ccc(F)cc2)cc1,85.9,–
COc1ccc([C@@H]2c3c(OC)cc(OC)cc3C(=O)[C@H]2c2cc(OC)cc(OC)c2)cc1 (relative stereo),61,–
COc1cc(OC)cc([C@@H]2C(=O)c3cc(OC)cc(OC)c3[C@H]2c2ccc(-c3ccccc3)cc2)c1 (relative stereo),73.9,–
